The species entered for test [1] is Cavia porcellus. In words: Calcium channel agonist activity in guinea pig left atrium (GPLA) at 10e-7 M. Type of test: functional. The settings on record: Cardiac atrium. Put shortly: (§1)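 Isolated guinea pig left atrium: positive inotropic response was taken as the percentage increase in contractile force over the tissue's basal force measured without test compound.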

Test [2] is filed under the species Cavia porcellus. In words: Calcium channel agonist activity in guinea pig ileum longitudinal smooth muscle (GPILSM) at 10e-7 M. Type of test: functional, organism-based.
The species named for test [3] is Cavia porcellus. Kind of test: Calcium channel agonist activity in guinea pig left atrium (GPLA) at 10e-9 M. The conditions noted are these: Cardiac atrium.
For test [4], the species on record is Cavia porcellus. In words: Calcium channel agonist activity in guinea pig ileum longitudinal smooth muscle (GPILSM) at 10e-6 M. Type of test: functional, organism-based.
The species entered for test [5] is Cavia porcellus. In words: Calcium channel antagonist activity in guinea pig ileum longitudinal smooth muscle (GPILSM) at 10e-7 M. The class given is functional, organism-based.
The species named for test [6] is Cavia porcellus. Kind of test: Calcium channel agonist activity in guinea pig left atrium (GPLA) at 10e-8 M. The conditions noted are these: Cardiac atrium.
The species named for test [7] is Cavia porcellus. In words: Calcium channel agonist activity in guinea pig left atrium (GPLA) at 10e-8 M. The class given is functional. The settings on record: Cardiac atrium. Put shortly: as §1
Test [8] is filed under the species Cavia porcellus. In words: Calcium channel agonist activity in guinea pig left atrium (GPLA) at 10e-6 M. The class given is functional. The conditions noted are these: Cardiac atrium. A digest of the protocol:
as §1

The species entered for test [9] is Cavia porcellus. Kind of test: Calcium channel antagonist activity in guinea pig ileum longitudinal smooth muscle (GPILSM) at 10e-6 M. Type of test: functional, organism-based.
Test [10] is filed under the species Cavia porcellus. In words: Calcium channel agonist activity in guinea pig ileum longitudinal smooth muscle (GPILSM) at 10e-5 M. The class given is functional, organism-based.
The species entered for test [11] is Cavia porcellus. Kind of test: Calcium channel agonist activity in guinea pig left atrium (GPLA) at 10e-5 M. The conditions noted are these: Cardiac atrium. Type of test: functional. A digest of the protocol: as §1

Each structure is given as a SMILES string.

`COC(=O)C1=C(C)NC(C)=C([N+](=O)[O-])C1c1ccccc1C(F)(F)F` (centres undefined): the EC50 in the test filed under Cavia porcellus [1] worked out at 0.77 µM; in the test filed under Cavia porcellus [2] it was 0.23 µM.
For the compound `CC1=NC(C)=C([N+](=O)[O-])C(c2ccccn2)/C1=C(\O)OC(C)C` (centres undefined), the half-maximal effective concentration (EC50) worked out at 0.00446 µM in the test listed under Cavia porcellus [3], 5.27 µM in the test filed under Cavia porcellus [4] and 0.0458 µM in the test listed under Cavia porcellus [6]. The IC50 in the test filed under Cavia porcellus [5] was determined as 0.207 µM.
For `CC1=NC(C)=C([N+](=O)[O-])C(c2ccccn2)/C1=C(\O)OC(C)C` (racemic), the EC50 in the test listed under Cavia porcellus [7] came out at 0.0458 µM; in the test filed under Cavia porcellus [8], 9.67 µM; in the test filed under Cavia porcellus [4], 5.27 µM. For the same compound, in the test filed under Cavia porcellus [9], the 50% inhibitory concentration (IC50) turned out to be 4.87 µM.
For the compound `CC1=NC(C)=C([N+](=O)[O-])C(c2cccnc2)/C1=C(\O)OC(C)C` (racemic), the concentration for a half-maximal effect (EC50) was 48 µM in the test filed under Cavia porcellus [10] and 28.5 µM in the test listed under Cavia porcellus [11].
Regarding `CC1=NC(C)=C([N+](=O)[O-])C(c2ccncc2)/C1=C(\O)OC(C)C` (racemic), the EC50 in the test filed under Cavia porcellus [10] turned out to be 35 µM; in the test filed under Cavia porcellus [8] it was 8.05 µM.

One may read the EC50 as the concentration needed to bring the measured effect to its halfway point. What is called IC50 is the concentration that inhibits the measured activity by half.

These data come from ChEMBL document CHEMBL1128482, “Syntheses, calcium channel agonist-antagonist modulation activities, and voltage-clamp studies of isopropyl 1,4-dihydro-2,6-dimethyl-3-nitro-4-pyridinylpyridine-5-carboxylate racemates and enantiomers” (J Med Chem, 1995).
